Tests used:
[1] = species: Homo sapiens; assay: Selectivity index, ratio of IC50 for recombinant human MAO-A to IC50 for recombinant human MAO-B
Procedure, shortened: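 Commercial human MAO-A (1.1 μg protein) and MAO-B (7.5 μg protein) adjusted to equal velocity (165 pmol p-tyramine/min). Compounds from 10 mM DMSO stock diluted in 0.05 M potassium phosphate, pH 7.4. Preincubated with enzyme 15 min at 37 °C in the dark; 200 μM Amplex Red, 2 U/mL HRP, 2 mM p-tyramine added for 20 min at 37 °C.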

[2] = biological target: T1, Amine oxidase [flavin-containing] A (Homo sapiens, UniProt P21397); assay: Inhibition of recombinant human MAO-A using p-tyramine as substrate preincubated for 15 mins followed by substrate addition measured after 20 mins by amplex red reagent based fluorescence assay
T1 sequence (P21397 whole entry): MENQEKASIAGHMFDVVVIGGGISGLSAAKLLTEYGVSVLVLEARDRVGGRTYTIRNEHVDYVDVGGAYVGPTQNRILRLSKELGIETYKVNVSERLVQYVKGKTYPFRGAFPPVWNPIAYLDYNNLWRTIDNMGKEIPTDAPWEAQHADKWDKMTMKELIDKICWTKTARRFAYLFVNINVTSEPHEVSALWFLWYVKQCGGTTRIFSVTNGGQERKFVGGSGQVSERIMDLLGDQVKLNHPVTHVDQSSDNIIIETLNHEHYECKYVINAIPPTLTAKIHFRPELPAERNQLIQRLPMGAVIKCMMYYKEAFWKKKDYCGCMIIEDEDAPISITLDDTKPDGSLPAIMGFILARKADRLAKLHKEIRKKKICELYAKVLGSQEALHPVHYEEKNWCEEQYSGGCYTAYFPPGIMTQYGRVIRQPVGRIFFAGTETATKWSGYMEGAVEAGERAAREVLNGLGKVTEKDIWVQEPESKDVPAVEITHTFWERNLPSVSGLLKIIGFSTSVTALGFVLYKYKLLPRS

[3] = biological target: T2, Amine oxidase [flavin-containing] B (Homo sapiens, UniProt P27338); assay: Inhibition of recombinant human MAO-B using p-tyramine as substrate preincubated for 15 mins followed by substrate addition measured after 20 mins by amplex red reagent based fluorescence assay
T2 sequence (P27338 whole entry): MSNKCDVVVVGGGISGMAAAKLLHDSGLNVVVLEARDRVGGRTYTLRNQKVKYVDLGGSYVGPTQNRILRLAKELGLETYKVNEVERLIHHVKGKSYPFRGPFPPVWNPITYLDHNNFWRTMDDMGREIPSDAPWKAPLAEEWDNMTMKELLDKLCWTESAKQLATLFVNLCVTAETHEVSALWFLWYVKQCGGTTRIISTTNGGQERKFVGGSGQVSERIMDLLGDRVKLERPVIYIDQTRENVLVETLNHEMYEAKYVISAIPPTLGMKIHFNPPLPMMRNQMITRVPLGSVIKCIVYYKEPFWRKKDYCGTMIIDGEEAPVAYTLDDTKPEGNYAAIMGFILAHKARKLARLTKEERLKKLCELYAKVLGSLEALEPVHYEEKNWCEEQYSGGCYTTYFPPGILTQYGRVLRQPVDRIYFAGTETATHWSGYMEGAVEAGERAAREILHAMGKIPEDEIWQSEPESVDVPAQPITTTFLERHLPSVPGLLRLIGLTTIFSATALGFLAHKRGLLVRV

[4] = test system: Mus musculus; assay: Acute toxicity in Kunming mouse assessed as abnormal change in water consumption at 2.4 mmol/kg, po administered as single dose via gavage measured continuously for first 4 hrs, intermittently for next 24 hrs and occasionally thereafter for 14 days; type: organism-based; settings: in vivo
Procedure, shortened: (§1)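 Male KM mice (22 days old, 18–20 g), 15 in total, randomly split into 3 groups of 5. Kept on a 12 h light/dark cycle at 20-22 °C and 60-70% humidity, fasted overnight with free water. Single oral dose of 2.4 mmol/kg suspended in 0.5% CMC-Na. Mortality, behaviour, water and food intake, and body weight followed over 14 days.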

[5] = test system: Mus musculus; assay: Cardiotoxicity in Kunming mouse at 2.4 mmol/kg, po administered as single dose via gavage measured continuously for first 4 hrs, intermittently for next 24 hrs and occasionally thereafter for 14 days by […]; type: toxicity, organism-based; settings: in vivo
Procedure, shortened: (§2)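 Male KM mice (18–20 g) received a single oral 2.4 mmol/kg dose in 0.5% CMC-Na suspension after an overnight fast. All animals were sacrificed on day 14 after dosing, and heart, liver and kidneys were examined macroscopically for damage.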

[6] = test system: Mus musculus; assay: Acute toxicity in Kunming mouse assessed as effect on serum AST level at 2.4 mmol/kg, po administered as single dose via gavage measured continuously for first 4 hrs, intermittently for next 24 hrs and occasionally thereafter for 14 days; type: organism-based; settings: in vivo
Procedure, shortened: (§3)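 Male KM mice (18–20 g), fasted overnight, given one oral 2.4 mmol/kg dose suspended in 0.5% CMC-Na. On day 14, orbital blood was collected before decapitation and serum AST and ALT activities measured against a control group. Mean ± SD of three independent experiments.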

[7] = test system: Mus musculus; assay: Acute toxicity in Kunming mouse assessed as effect on serum ALT level at 2.4 mmol/kg, po administered as single dose via gavage measured continuously for first 4 hrs, intermittently for next 24 hrs and occasionally thereafter for 14 days; type: organism-based; settings: in vivo; procedure, shortened: as §3
[8] = test system: Mus musculus; assay: Acute toxicity in Kunming mouse assessed as abnormal change in body weight at 2.4 mmol/kg, po administered as single dose via gavage measured continuously for first 4 hrs, intermittently for next 24 hrs and occasionally thereafter for 14 days; type: organism-based; settings: in vivo; procedure, shortened: as §1
[9] = test system: Mus musculus; assay: Hepatotoxicity in Kunming mouse at 2.4 mmol/kg, po administered as single dose via gavage measured continuously for first 4 hrs, intermittently for next 24 hrs and occasionally thereafter for 14 days by […]; type: toxicity, organism-based; settings: in vivo; procedure, shortened: as §2
[10] = test system: Mus musculus; assay: Acute toxicity in Kunming mouse assessed as mortality at 2.4 mmol/kg, po administered as single dose via gavage measured continuously for first 4 hrs, intermittently for next 24 hrs and occasionally thereafter for 14 days; type: organism-based; settings: in vivo; procedure, shortened: as §1
[11] = test system: Mus musculus; assay: Nephrotoxicity in Kunming mouse at 2.4 mmol/kg, po administered as single dose via gavage measured continuously for first 4 hrs, intermittently for next 24 hrs and occasionally thereafter for 14 days […]; type: toxicity, organism-based; settings: in vivo; procedure, shortened: as §2
[12] = test system: Mus musculus; assay: Acute toxicity in Kunming mouse assessed as abnormal change in food consumption at 2.4 mmol/kg, po administered as single dose via gavage measured continuously for first 4 hrs, intermittently for next 24 hrs and occasionally thereafter for 14 days; type: organism-based; settings: in vivo; procedure, shortened: as §1
[13] = biological target: Amyloid-beta precursor protein (Homo sapiens) (UniProt P05067); assay: Inhibition of self-induced Amyloid beta (1 to 42) (unknown origin) aggregation at 25 uM after 48 hrs by thioflavin T-based fluorometric assay relative to control
Chain of Amyloid-beta precursor protein (Homo sapiens) (P05067 whole entry): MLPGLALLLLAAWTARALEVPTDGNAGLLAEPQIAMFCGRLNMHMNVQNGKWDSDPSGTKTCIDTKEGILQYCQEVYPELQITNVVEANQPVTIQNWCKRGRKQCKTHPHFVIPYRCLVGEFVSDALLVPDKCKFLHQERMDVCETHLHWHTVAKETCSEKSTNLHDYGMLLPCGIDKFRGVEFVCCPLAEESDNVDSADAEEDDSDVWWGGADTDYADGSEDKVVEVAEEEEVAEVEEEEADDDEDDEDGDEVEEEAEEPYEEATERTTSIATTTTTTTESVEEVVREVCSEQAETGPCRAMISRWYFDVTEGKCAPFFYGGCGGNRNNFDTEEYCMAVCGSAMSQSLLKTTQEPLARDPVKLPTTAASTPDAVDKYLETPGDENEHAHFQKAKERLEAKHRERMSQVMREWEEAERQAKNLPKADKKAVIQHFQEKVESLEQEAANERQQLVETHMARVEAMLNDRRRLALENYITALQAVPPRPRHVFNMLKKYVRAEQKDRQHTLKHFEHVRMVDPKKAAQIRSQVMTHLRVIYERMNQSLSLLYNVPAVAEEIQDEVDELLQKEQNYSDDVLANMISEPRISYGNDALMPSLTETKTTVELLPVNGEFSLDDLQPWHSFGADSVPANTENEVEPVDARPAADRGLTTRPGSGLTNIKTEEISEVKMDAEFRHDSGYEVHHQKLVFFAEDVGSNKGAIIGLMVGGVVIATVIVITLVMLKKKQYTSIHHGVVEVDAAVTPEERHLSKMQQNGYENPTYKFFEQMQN
Procedure, shortened: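 Aβ1-42 stock (2000 μM in 1% ammonium hydroxide) diluted in 50 mM phosphate pH 7.4. Peptide (final 25 μM) incubated with or without compound (25 μM) at 37 °C for 48 h. Then diluted in 50 mM glycine-NaOH pH 8.0 containing 5 μM thioflavin T, read after 5 min (ex 446/em 490 nm). Inhibition = (1 − IFi/IFc) × 100 after blank subtraction. Mean ± SD of three independent experiments.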

[14] = Permeability of the compound in PBS/EtOH at […] after 16 hrs by PAMPA; type: ADME; settings: read-out: Peff

SMILES | Ratio IC50 [1] | IC50 [2] | IC50 [3] | further results
C#CCN(CCOc1ccc2ccc(=O)oc2c1)Cc1ccccc1 | 10.8 | 89.5 µM | 8.3 µM | 
C#CCN(CCCCOc1ccc2ccc(=O)oc2c1)Cc1ccc(C(C)C)cc1 | 10.1 | 35.4 µM | 3.5 µM | 
C#CCN(CCOc1ccc2ccc(=O)oc2c1)Cc1ccc(F)c(F)c1 | 4.24 | 40.8 µM | 9.62 µM | 
C#CCN(CCCCOc1ccc2ccc(=O)oc2c1)Cc1cccc(F)c1 | 44.6 | 69.1 µM | 1.55 µM | 
C#CCN(C)Cc1ccccc1 [PARGYLINE] |  |  |  | Activity [4]: Non-Toxic; Activity [5]: Non-Toxic; Activity [6]: Non-Toxic; Activity [7]: Non-Toxic; Activity [8]: Non-Toxic; Activity [9]: Non-Toxic; Activity [10]: Non-Toxic; Activity [11]: Non-Toxic; Activity [12]: Non-Toxic
C#CCN(C)CCCOc1ccc2ccc(=O)oc2c1 | 34 | 36.9 µM | 1.08 µM | inhibition [13]: 59.3%
C#CCN(CCCCOc1ccc2ccc(=O)oc2c1)Cc1ccc(F)c(F)c1 | 39.4 | 93.2 µM | 2.37 µM | inhibition [13]: 30.6%
C#CCN(CCCOc1ccc2ccc(=O)oc2c1)Cc1ccc(F)c(F)c1 | 10.1 | 49.2 µM | 4.86 µM | 
C#CCN(CCCOc1ccc2ccc(=O)oc2c1)Cc1ccc(OC)cc1 | 9.87 | 60 µM | 6.08 µM | 
C#CCN(CCCOc1ccc2ccc(=O)oc2c1)Cc1cccc(OC)c1 | 4.94 | 22.7 µM | 4.59 µM | 
C#CCN(CCCCOc1ccc2ccc(=O)oc2c1)Cc1cccc(OC)c1 | 33.6 | 78.6 µM | 2.34 µM | inhibition [13]: 38.2%
C#CCN(CCOc1ccc2ccc(=O)oc2c1)Cc1ccc(C)cc1 | 10 | 56.4 µM | 5.64 µM | 
C[C@]12CC[C@@H]3c4ccc(O)cc4CC[C@H]3[C@@H]1CC[C@@H]2O [ESTRADIOL] |  |  |  | Papp at 16 h [14]: 8 ×10⁻⁶ cm/s
C#CCN(CCCOc1ccc2ccc(=O)oc2c1)Cc1ccc(C(C)C)cc1 | 10.2 | 77.4 µM | 7.58 µM | 
C#CCN(CCOc1ccc2ccc(=O)oc2c1)Cc1ccc(OC)cc1 | 15.7 | 55 µM | 3.51 µM | 
C#CCN(CCCCOc1ccc2ccc(=O)oc2c1)Cc1ccc(OC)cc1 | 48.2 | 54.5 µM | 1.13 µM | inhibition [13]: 49.1%
C#CCN(CCOc1ccc2ccc(=O)oc2c1)Cc1ccc(C(C)C)cc1 | 10.1 | 70 µM | 6.96 µM | 
C#CCN(CCCCOc1ccc2ccc(=O)oc2c1)Cc1ccc(C)cc1 | 56.4 | 94.5 µM | 1.68 µM | inhibition [13]: 50%
C#CCN(CCCCOc1ccc2ccc(=O)oc2c1)Cc1ccccc1 | 91.4 | 89.3 µM | 0.978 µM | 
C#CCN(CCOc1ccc2ccc(=O)oc2c1)Cc1cccc(F)c1 | 9.64 | 53.3 µM | 5.53 µM | 
CCn1cc(C(=O)O)c(=O)c2cc(F)c(N3CCNC(C)C3)c(F)c21 (stereo unspecified) [LOMEFLOXACIN] |  |  |  | Papp at 16 h [14]: 1.05 ×10⁻⁶ cm/s
C#CCN(C)CCOc1ccc2ccc(=O)oc2c1 | 63.4 | 69.9 µM | 1.1 µM | inhibition [13]: 36.4%
C#CCN(CCCOc1ccc2ccc(=O)oc2c1)Cc1ccccc1 | 10.3 | 38.6 µM | 3.74 µM | 
C#CCN(CCCOc1ccc2ccc(=O)oc2c1)Cc1ccc(C)cc1 | 15.8 | 116 µM | 7.38 µM | 
C#CCN(CCOc1ccc2ccc(=O)oc2c1)Cc1cccc(OC)c1 | 10.3 | 72.1 µM | 7.01 µM | 
C#CCN(CCCOc1ccc2ccc(=O)oc2c1)Cc1cccc(F)c1 | 6.59 | 29.3 µM | 4.44 µM | 

— ChEMBL document CHEMBL4190276, “Design, synthesis and evaluation of coumarin-pargyline hybrids as novel dual inhibitors of monoamine oxidases and amyloid-β aggregation for the treatment of Alzheimer's disease” (Eur J Med Chem, 2017)
